From PubChem BioAssay
This is a sample that favours compounds with a hit; in the whole collection about 2.2% have one here.
Arbovirus inh: antivirals against arbovirus infection, primary screen, cell-based, full library, 10K replicate subset | AID 1251, 2008 | arbovirus infection cell-based antiviral screen | actives 0.37% (n = 200,000) | inhibition, % at 10 µM; in the data active = inhibition above about 30%
Redox H2O2 prof: compounds producing H2O2 with reducing agent – biochemical, NIH compound library profiling, artefact control for MLSCN library redox annotation, primary screen | DTT-dependent redox cycling H2O2, phenol red/HRP absorbance; 100% = 100 µM peroxide control, 0% = buffer | activation, % at 10 µM | actives 0.03% (n = 200,000) | AID 878, 2007;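 active = activation of at least 50% relative to the plate's high and low controls in the primary single-dose screen; inactive = activation below 50%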;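 also: compound incubated with DTT at 0.8 mM final as the reducing agent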
PKD1 kinase inh: inhibitors of human PKD1 kinase, biochemical, fluorescence polarization; Serine/threonine-protein kinase D1 (Homo sapiens), Q15139; PKD1 kinase fluorescence polarization assay; inhibition, % (no concentration beside the values); actives 0.056% (n = 200,000); AID 797, 2007; in the data active = inhibition above about 50%
Target sequence (Q15139 whole entry, looked up): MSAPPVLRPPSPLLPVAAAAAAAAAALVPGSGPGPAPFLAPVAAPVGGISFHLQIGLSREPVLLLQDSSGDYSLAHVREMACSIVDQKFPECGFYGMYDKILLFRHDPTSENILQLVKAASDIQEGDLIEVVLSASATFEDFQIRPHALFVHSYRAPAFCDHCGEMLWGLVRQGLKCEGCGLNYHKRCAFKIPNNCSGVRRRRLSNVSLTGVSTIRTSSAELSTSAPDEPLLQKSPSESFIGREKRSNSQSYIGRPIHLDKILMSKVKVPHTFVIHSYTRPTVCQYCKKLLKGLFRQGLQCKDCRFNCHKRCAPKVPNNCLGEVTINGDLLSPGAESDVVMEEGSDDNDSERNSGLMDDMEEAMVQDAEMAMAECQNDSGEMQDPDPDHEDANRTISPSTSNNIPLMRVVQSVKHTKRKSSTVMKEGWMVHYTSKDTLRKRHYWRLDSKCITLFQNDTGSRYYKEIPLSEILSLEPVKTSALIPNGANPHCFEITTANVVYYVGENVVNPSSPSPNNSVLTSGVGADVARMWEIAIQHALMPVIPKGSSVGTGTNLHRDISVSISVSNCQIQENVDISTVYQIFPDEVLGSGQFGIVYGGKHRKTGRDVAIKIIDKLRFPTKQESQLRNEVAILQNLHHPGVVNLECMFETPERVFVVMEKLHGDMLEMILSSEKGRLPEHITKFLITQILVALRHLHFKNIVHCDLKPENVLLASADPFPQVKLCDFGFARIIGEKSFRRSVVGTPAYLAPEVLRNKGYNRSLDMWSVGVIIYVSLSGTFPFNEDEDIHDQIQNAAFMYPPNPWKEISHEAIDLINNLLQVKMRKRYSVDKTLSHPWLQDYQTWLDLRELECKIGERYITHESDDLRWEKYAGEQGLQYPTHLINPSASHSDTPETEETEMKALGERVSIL
Wee1 degr inh: Wee1 degradation inhibitors, primary screen, cell-based, HeLa, Wee1K328M-luciferase, luminescence | Wee1-like protein kinase (Homo sapiens), P30291 | HeLa Luc-Wee1K328M stability; 100% = proteasome inhibitor MG132 effect | reporter increase, % at 5 µM | actives 1.2% (n = 220,000) | AID 1321, 2008;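 active = activation above the mean of all tested compounds plus 3 SD, set per screening run, cut at about 8.8% in these data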;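 also: cells exposed to compound for 20 h before luminescence read; 0% = DMSO alone and 100% = MG132 at 30 µM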
p97 inhibitor: inhibitors of human p97 ATPase, primary screen, biochemical; recombinant p97 ATPase, Kinase-Glo ATP luminescence, 3 h; inhibition, % at 8 µM; Transitional endoplasmic reticulum ATPase (Homo sapiens), P55072; actives 0.42% (n = 220,000); in the data active = inhibition above about 15%;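 also: 0% = DMSO vehicle and 100% = wells lacking enzyme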
RBBP9 inh: human RBBP9 inhibitors, primary screen, biochemical, fluorescence polarization, FP-Rh probe, HTS | inhibition, % at 7.94 µM | Serine hydrolase RBBP9 (Homo sapiens), O75884 | actives 0.2% (n = 220,000) | recombinant RBBP9;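 active = inhibition above the campaign mean of all tested compounds plus 3 SD, cut at about 14% in these data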;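 also: plate controls were DMSO wells with RBBP9 for no effect and wells lacking RBBP9 protein for full effect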
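System: RBBP9 protein / Buffer or medium: Tris/NaCl buffer pH 8.0 with 0.1% Pluronic / Probe or stimulus: Serine-hydrolase probe FP-Rh, 375 nM pre-mixing / Dosing: 7.94 µM single dose, 0.794% DMSO / Times: enzyme-compound preincubation 30 min, then probe labeling 45 min, 25 °C / Technique: fluorescence polarization (mP), excitation 525 nm, emission 598 nm / Replication: singlicate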
p97 inh conf: p97 ATPase inhibitors, retest, confirmation, biochemical. shares compounds with p97 inhibitor. recombinant p97 ATPase, Kinase-Glo ATP luminescence. inhibition, % at 8 µM. actives 44% (n = 760). AID 1517, 2009;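 active = percent inhibition of p97 ATPase above a set limit, the primary screen's mean plus 3 SD, cut at about 15% in these data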;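 also: 0% = DMSO wells and 100% = wells lacking p97 protein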
* hit, by the source's call; x = no result given.

SMILES	Arbovirus inh	Redox H2O2 prof	PKD1 kinase inh	Wee1 degr inh	p97 inhibitor	RBBP9 inh	p97 inh conf
C=C1C2(C(=O)Nc3nccs3)CCC(C2)C1(C)C (stereo unspecified)	-3	-1	-4	0	37*	-7	6
Nc1cccc2nsnc12	x	x	x	2	6	-3	x
CC(=O)NS(=O)(=O)c1ccc(NC(=O)c2cc3c(=O)n4ccccc4nc3s2)cc1	x	x	x	2	17*	-7	7
COc1cccc(-n2c(SCc3cc(=O)oc4cc(O)c(O)cc34)nc3ccccc3c2=O)c1	8	1	4	3	40*	-18	40*
O=C(OCC(=O)c1c[nH]c2ccccc12)c1ccc([N+](=O)[O-])s1	2	0	-10	-1	31*	1	40*
c1ccc(CNc2nc(NCc3ccccc3)c3ccccc3n2)cc1	x	x	x	-2	44*	-2	41*
O=c1cc(-c2ccc(O)c(-c3c(O)cc(O)c4c(=O)cc(-c5ccc(O)cc5)oc34)c2)oc2cc(O)cc(O)c12	-7	0	-13	4	41*	7	64*
COc1ccc2ccccc2c1/C=N/NC(=O)c1sc(N)c(C#N)c1C	-1	-1	19	0	18*	-17	39*
CCOC(=O)C1(CCCc2ccccc2)CCN(Cc2ccn[nH]2)CC1	-12	-1	-3	0	1	1	x
Cc1cc(/C=C2\NC(=O)NC2=O)c(C)n1-c1ccc(N2CCOCC2)cc1	x	x	x	0	17*	6	9
C=CCn1c(NC(=O)c2ccc(Br)o2)c(S(=O)(=O)c2ccccc2)c2nc3ccccc3nc21	16	2	-11	-4	20*	-9	6
CSC1=NC(=O)/C(=C\c2cccc3ccccc23)S1	8	1	-8	0	15*	-2	10
COCCOC(=O)C(CC(=O)O)NCc1ccco1 (stereo unspecified)	x	x	x	2	16*	4	2
N#Cc1c(NC(=O)/C=C/c2ccco2)sc2c1CCCC2	-4	0	-3	8	8	-8	x
CCN(CC)S(=O)(=O)c1ccc(OC)c(NC(=O)CSc2cc(C)ccc2C)c1	3	0	-7	3	-3	-5	x
CCOC(=O)c1ccc(NC(=S)Nc2cccc(C)n2)cc1	-10	0	-12	-2	0	-5	x
O=C(Nc1ccc2nc(-c3cccs3)[nH]c2c1)c1cccs1	-28	0	-2	5	15*	-2	19*
Fc1ccc(Nc2nc(NCc3ccco3)c3ccccc3n2)cc1	x	x	x	7	27*	5	34*
CN(C)NC(=O)C12CCC(C)(C(=O)O1)C2(C)C (stereo unspecified)	-2	-1	-2	3	-1	-3	x
Nc1ncnc2oc(-c3ccco3)c(-c3ccco3)c12	2	2	-5	-1	17*	-2	13
COCCn1c(=S)[nH]c2ccc(N(C)C)cc2c1=O	6	1	-1	1	7	3	x
CC1=CC(=O)C=C(C)C1=NOC(=O)/C=C\c1ccccc1	2	-1	-7	-1	6	-3	x
Cc1ccc(-c2nnc(NCc3nc4ccccc4[nH]3)c3ccccc23)cc1S(=O)(=O)N1CCOCC1	-16	0	4	-1	15*	-14	12
Cc1ccc(-c2cc(NC(=O)CCl)n(-c3ccccc3)n2)cc1	-30	0	-4	-2	24*	-6	25*
CCCCNS(=O)(=O)c1ccc2nc(-c3cccnc3)cc(C(=O)NCCCOCC)c2c1	-8	-2	0	1	3	-9	x
C/C(CC1CC2=C(CC1(C)C)C(C)(C)CCC2)=N\NC(N)=S (stereo unspecified)	-18	0	3	1	-7	-7	x
COc1ccc(N(CC(=O)N/N=C(\C)c2cccs2)S(=O)(=O)c2ccccc2)cc1Cl	11	0	-3	-2	6	-3	x
